Only some compounds are listed: those with a hit (about 2% of all), similar ones and a draw of the others.
Dynein cargo inh: dynein cargo transport inhibition. z-score, hits read low. 3617.4 mouse cells, GR-EGFP nuclear translocation imaging; test concentration mostly 20 µM; stimulated with dexamethasone, 1 µM; stronger effect = lower value. AID 1381. 220,000 compounds, 0.47% hits;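 active means plate z-score of nuclear minus cytoplasmic receptor signal below a set negative limit, without overly bright fluorescence or cell loss, cut at about -3.5 in these data, passing the limit was not always enough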;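 further: z-score of nuclear minus cytoplasmic ring GR-EGFP intensity difference per well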
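medium = tetracycline-free induction medium containing charcoal-stripped FBS | probe or stimulus = dexamethasone, 1.0 µM final | timing = 48 h induction, then 1 h compound, then 30 min agonist, 37 °C | detection = automated 10x imaging of fixed Hoechst-stained cells | read-out basis = nuclear versus cytoplasmic GR-EGFP signal, averaged per well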
Autophagy mod: autophagy modulation, high-content screen; calls only at 10 µM (by protocol); 190,000 compounds, 0.98% hits; MEF GFP-LC3 puncta imaging; test concentration mostly 10 µM;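 active means percentage of spot-positive cells more than 3 SD above its plate mean, without a fluorescence outlier flag or 80% toxicity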;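 further: spot-positive cell cutoff set from DMSO-treated cells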
Insulin prom inh: TRM-6 insulin promoter activity inhibition; 130,000 compounds, 0.9% hits; AID 1273; TRM-6 cells, insulin promoter-eGFP reporter, imaging; reporter expression induced with tamoxifen; inhibition, % at 2 µM;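 active means inhibition above the mean plus 3 SD, with well images judged a real hit on visual review, cut at about 60% in these data, passing the limit was not always enough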
Insulin prom up: MIN6 insulin promoter up-regulation | MIN6 insulin promoter-GFP reporter, high-content imaging; stronger effect = higher value | 190,000 compounds, 0.3% hits | z-score at 5 µM | AID 1625;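 active means z-score above 3 at 5 µM with at least 500 cells counted in the well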
The depositor's hits bear a star; i = inactive; ? = inconclusive; · = not tested or not shown; + = active, no number.

SMILES	Dynein cargo inh	Autophagy mod	Insulin prom inh	Insulin prom up
Cc1cccc(N2CCN(Cc3nc(-c4cccc(Oc5ccccc5)c4)oc3C)CC2)n1	-0.0235	+	-8.7	0.01
CC(NC(=O)/C(C#N)=C1\N=C(NC(=O)c2cccs2)c2ccccc21)c1ccccc1 (stereo not drawn)	-0.0953	i	-78.8	3.96*
CC(=O)Nc1c([N+](=O)[O-])cc2[nH]c(=O)[nH]c2c1[N+](=O)[O-]	-0.888	i	-131.2	0.64
COc1ccc2nc3ccccc3nc2c1NC(=O)c1ccc(Cl)cc1Cl	-0.984	+	-31.2	1.44
COc1cccc(-c2c(C#N)c(SC)nc3cc(C)nn23)c1	-0.183	·	·	1.24
Cc1nnc(NC(=O)CSc2nnc(Cc3cccn3C)n2CCc2ccccc2)s1	1.17	i	·	-0.65
O=C(Nc1ccc2nc(-c3ccco3)[nH]c2c1)c1ccco1	-0.228	i	82.1*	0.96
COC(=O)c1ccc2c(=O)[nH]c(CSc3nc(C)cs3)nc2c1	-0.78	+	36.4	-0.16
Cc1ccc(-c2cn3cccc(C)c3n2)cc1	-0.407	i	72.7*	-0.01
O=[N+]([O-])c1ccc(Sc2nnnn2-c2ccccc2)c(Cl)c1	-0.33	i	54.8	1.82
COC(=O)/C=C/S(=O)(=O)c1ccc(NC(C)=O)cc1	-3.85*	i	-50.0	-0.07
COc1ccc(CN(C)C(=S)Nc2ccc(Cl)cc2)cc1	1.63	i	-36.4	-1.01
COc1ccc(CNC(=O)CSc2ncn[nH]2)cc1	-1.14	i	-75.8	·
Cc1ccc(S(=O)(=O)N2CCCC2C(=O)N(C)Cc2cccs2)cc1 (stereo not drawn)	0.0175	i	-48.4	4.2*
CCSc1ccc(-c2cccc([N+](=O)[O-])c2)nn1	-0.431	i	·	0.39
CCCNC(=O)Cn1c(-c2ccc(F)cc2)cc(C(=O)OCC)c1C	2.96	+	0.0	·
COc1ccc(CN(C)C(=O)COC(=O)c2c(-c3ccccc3Cl)noc2C)cc1	2.3	i	·	-0.06
C[C@@H]1CN(Cc2nc(-c3cccs3)no2)C[C@H](C)O1	1.28	+	·	0.73
Cc1onc(-c2ccccc2)c1-c1nc2ccccc2c(=O)o1	-0.199	i	-11.1	·
Cc1cc(-c2ccc(Cl)cc2Cl)c(C#N)c(=O)[nH]1	-0.675	·	·	·
COCCn1c(-c2ccc(Cl)cc2Cl)nc2c(c(=O)c3ccccc3n2C)c1=O	0.863	+	-43.8	-0.36
COC(C(=O)Nc1c(F)cccc1F)c1ccccc1 (stereo not drawn)	-1.07	i	·	0.54
CCN(CC)C(=O)c1ccc(NS(=O)(=O)c2ccc(/C=C/C(=O)O)cc2)cc1	0.866	i	40.0	-0.2
O=[N+]([O-])c1cccc(P(=O)(O)c2cccc([N+](=O)[O-])c2)c1	-0.173	·	·	-0.17
COC(=O)c1ccc2c(=O)n(-c3ccc(OC)cc3)c(=S)[nH]c2c1	0.67	i	·	0.22
SMILES	Dynein cargo inh	Autophagy mod	Insulin prom inh	Insulin prom up
COc1ccc(-c2cc(Nc3ccccc3NC(=O)C(F)(F)F)n(CCC#N)n2)cc1	-0.775	i	60.0*	-0.76
CCc1cc(C(=O)N2CCCC(C(=O)c3cccc4ccccc34)C2)n(C)n1 (stereo not drawn)	-0.866	i	·	-1.45
O=S(=O)(c1ccc2c(c1)nc1n2CCC1)N1CCOCC1	-1.36	i	0.0	-2.86
Cc1cc(-n2c(C)cc(C(=O)CN3C(=O)NC4(CCCC4)C3=O)c2C)no1	1.05	i	·	0.23
O=C1NCCN/C1=C\C(=O)c1cccc(Br)c1	-0.296	·	·	-0.01
Cc1ccc2nc(NCCCO)[nH]c2c1	0.177	i	78.4*	·
OC(CNCCCCNCC(O)C(F)(F)F)C(F)(F)F (stereo not drawn)	-0.0277	i	-5.0	-0.05
O=S(=O)(CCc1ccncc1)C1Cc2cccc3cccc1c23 (stereo not drawn)	-0.961	·	·	0.76
CCOC(=O)/C=c1\s/c(=C\c2ccc(C)cc2)c(=O)n1CC(=O)NCc1ccco1	-0.982	i	?	-0.86
CCOC(=O)C1CCCN(C(=O)c2cn(C)c3ccc(S(=O)(=O)N4CCCC4)cc3c2=O)C1 (stereo not drawn)	-1.74	i	·	0.24
CC(=O)C1=C(C)NC(SCC(=O)c2ccc(Cl)cc2)=C(C#N)C1c1ccco1 (stereo not drawn)	0.827	+	-71.4	1.08
O=C1N/C(=C/c2ccc(N3CCOCC3)o2)C(=O)N1c1ccccc1	-6.19*	i	20.6	0.51
CCN(CC)C(=O)C(=O)c1cccn1-c1ccccc1C#N	-0.309	i	100.0*	-0.73
Cc1cc(C)nc(N(C#N)CN2C(=O)c3ccccc3C2=O)n1	0.416	i	·	0.08
CNC(=O)C1CC(=O)N/C(=N/N=C(\C)c2cccs2)S1 (stereo not drawn)	3.54	i	26.3	3.72*
Cc1nc2cc(-c3ccc(Cl)cc3)nn2c(NCCN(C)C)c1C	1.11	i	-5.0	-0.4
CCc1ccc(C(=O)Nc2cc(C)ccc2F)s1	0.101	i	·	0.9
Cc1cc(C)c(C)c(S(=O)(=O)N2CCN(C)CC2)c1C	-0.396	+	-16.7	-0.78

Bioassay records (PubChem BioAssay)
